Measurements published in ChEMBL document CHEMBL3272173, “Synthesis and biological activity of peptide antagonists of luliberin (luteinizing hormone-releasing hormone)” (J Med Chem, 1979).
Peptide text beside a SMILES is read from it. * marks the point of attachment. Cbz = O=C(OCc1ccccc1)*; Bn = c1ccc(C*)cc1

How the values were obtained:
Rattus norvegicus [1] = assay: Antiovulatory activity in sc dosed CD rat assessed as blockade of ovulation administered as six doses at 1200, 1230, 1300, 1350, 1400 and 1450 hrs during proestrus stage measured during estrus stage by dissecting microscopic analysis; assay type: functional
Procedure, shortened: (§1)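 Cycling Charles River CD rats were given six subcutaneous injections of analogue in 0.1 mL propylene glycol on the afternoon of proestrus, and controls received vehicle alone. Rats were killed the next morning (estrus). Ovulating animals were scored and ova in the oviducts were counted under a dissecting microscope.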

Rattus norvegicus [2] = assay: Antiovulatory activity in CD rat assessed as blockade of ovulation at 1 mg, sc administered as six doses at 1200, 1230, 1300, 1350, 1400 and 1450 hrs during proestrus stage measured during estrus stage by dissecting microscopic analysis; assay type: functional; procedure, shortened: as §1
[3] = target: T1, Gonadotropin-releasing hormone receptor (Rattus norvegicus) (UniProt P30969); assay: In vitro antagonist activity at GNRHR in CD rat anterior pituitary gland assessed as inhibition of LH-RH-stimulated LH release at compound to LH-RH molar ratio of 28 after 4 hrs by radioimmunoassay; details: concentration not given here
T1 sequence (whole entry): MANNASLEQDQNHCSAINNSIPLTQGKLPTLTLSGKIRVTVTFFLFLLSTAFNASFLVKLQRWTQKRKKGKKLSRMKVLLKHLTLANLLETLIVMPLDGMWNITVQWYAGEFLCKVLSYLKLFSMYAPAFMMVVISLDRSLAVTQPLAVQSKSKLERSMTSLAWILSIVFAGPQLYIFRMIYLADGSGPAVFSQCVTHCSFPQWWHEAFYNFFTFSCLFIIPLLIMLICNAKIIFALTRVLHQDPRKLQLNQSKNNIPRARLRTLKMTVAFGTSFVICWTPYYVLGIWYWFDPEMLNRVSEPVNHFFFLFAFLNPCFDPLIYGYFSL
Procedure, shortened: (§2)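 Anterior pituitaries from diestrus CD rats (200-250 g) were dissociated enzymatically (collagenase, hyaluronidase, then Viokase). Cells were cultured 4 days at 1.67 × 10^5 cells/mL in DME with 10% horse serum and 2.5% fetal calf serum, then washed serum-free. Duplicate cultures received LH-RH (2-5 × 10^-10 M) with a single analogue concentration in serum-free DME for 4 h at 37 °C. LH in the medium was measured by RIA and reported as % inhibition of LH-RH-stimulated release.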

[4] = target: T1, Gonadotropin-releasing hormone receptor (Rattus norvegicus); assay: In vitro antagonist activity at GNRHR in CD rat anterior pituitary gland assessed as inhibition of LH-RH-stimulated LH release at compound to LH-RH molar ratio of 57 after 4 hrs by radioimmunoassay; details: concentration not given here; procedure, shortened: as §2
[5] = target: T1, Gonadotropin-releasing hormone receptor (Rattus norvegicus); assay: In vitro antagonist activity at GNRHR in CD rat anterior pituitary gland assessed as ratio of molar concentration of compound to LH-RH for inhibition of LH-RH-stimulated LH release after 4 hrs by radioimmunoassay
Procedure, shortened: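 Monolayers were cultured 4 days from dissociated anterior pituitary cells of diestrus CD rats. They were exposed in duplicate to LH-RH (2-5 × 10^-10 M) plus multiple analogue concentrations in serum-free DME for 4 h at 37 °C. LH in the medium was measured by radioimmunoassay. The ED50 molar ratio is the analogue:LH-RH molar ratio giving 50% inhibition of LH-RH-stimulated LH release.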

Rattus norvegicus [6] = assay: Antiovulatory activity in CD rat assessed as blockade of ovulation at 3 mg, sc administered as six doses at 1200, 1230, 1300, 1350, 1400 and 1450 hrs during proestrus stage measured during estrus stage by dissecting microscopic analysis; assay type: functional; procedure, shortened: as §1
[7] = target: T1, Gonadotropin-releasing hormone receptor (Rattus norvegicus); assay: In vitro antagonist activity at GNRHR in CD rat anterior pituitary gland assessed as inhibition of LH-RH-stimulated LH release at compound to LH-RH molar ratio of 2800 after 4 hrs by radioimmunoassay; details: concentration not given here; procedure, shortened: as §2
[8] = target: T1, Gonadotropin-releasing hormone receptor (Rattus norvegicus); assay: In vitro antagonist activity at GNRHR in CD rat anterior pituitary gland assessed as inhibition of LH-RH-stimulated LH release at compound to LH-RH molar ratio of 200 after 4 hrs by radioimmunoassay; details: concentration not given here; procedure, shortened: as §2
Rattus norvegicus [9] = assay: Antiovulatory activity in CD rat assessed as blockade of ovulation at 5 mg, sc administered as six doses at 1200, 1230, 1300, 1350, 1400 and 1450 hrs during proestrus stage measured during estrus stage by dissecting microscopic analysis; assay type: functional; procedure, shortened: as §1
[10] = target: T1, Gonadotropin-releasing hormone receptor (Rattus norvegicus); assay: In vitro antagonist activity at GNRHR in CD rat anterior pituitary gland assessed as inhibition of LH-RH-stimulated LH release at compound to LH-RH molar ratio of 10 after 4 hrs by radioimmunoassay; details: concentration not given here; procedure, shortened: as §2
[11] = target: T1, Gonadotropin-releasing hormone receptor (Rattus norvegicus); assay: In vitro antagonist activity at GNRHR in CD rat anterior pituitary gland assessed as inhibition of LH-RH-stimulated LH release at compound to LH-RH molar ratio of 2000 after 4 hrs by radioimmunoassay; details: concentration not given here; procedure, shortened: as §2
[12] = target: T1, Gonadotropin-releasing hormone receptor (Rattus norvegicus); assay: In vitro antagonist activity at GNRHR in CD rat anterior pituitary gland assessed as inhibition of LH-RH-stimulated LH release at compound to LH-RH molar ratio of 4000 after 4 hrs by radioimmunoassay; details: concentration not given here; procedure, shortened: as §2

ED50 [5] [molar ratio] | Structure (SMILES) | ED50 (Rattus norvegicus [1]) [mg] | inhibition (INH) (Rattus norvegicus [2]) [%] | further results
 | CC(=O)O.CCNC(=O)[C@@H]1CCCN1C(=O)[C@H](CCCNC(=N)N)NC(=O)[C@H](CC(C)C)NC(=O)[C@@H](CCC(N)=O)NC(=O)[C@H](Cc1ccc(O)cc1)NC(=O)[C@H](CO)NC(=O)[C@H](Cc1c[nH]c2ccccc12)NC(=O)[C@H](CCC(N)=O)NC(=O)OCc1ccccc1 | >1 | 20 | inhibition [3]: 77%
19 | CCNC(=O)[C@@H]1CCCN1C(=O)[C@H](CCCNC(=N)N)NC(=O)[C@H](CC(C)C)NC(=O)[C@@H](Cc1ccccc1)NC(=O)[C@H](Cc1ccc(O)cc1)NC(=O)[C@H](CO)NC(=O)[C@H](Cc1c[nH]c2ccccc12)NC(=O)[C@H](COCc1ccccc1)NC(=O)OC(C)(C)C.Cl | >10 | 0 | inhibition [4]: 91%
100 | CC(C)C[C@H](NC(=O)CNC(=O)[C@H](Cc1ccc(O)cc1)NC(=O)[C@H](CO)NC(=O)[C@H](Cc1c[nH]c2ccccc12)NC(=O)[C@H](COCc1ccccc1)NC(=O)OCc1ccccc1)C(=O)N[C@@H](CCCNC(=N)N)C(=O)N1CCC[C@H]1C(=O)NCC(N)=O.Cl (Cbz-S(Bn)WSYGLRPG-NH2) |  |  | inhibition (INH) (Rattus norvegicus [6]): 20%; inhibition [7]: 100%
 | CCNC(=O)[C@@H]1CCCN1C(=O)[C@H](CCCNC(=N)N)NC(=O)[C@H](CC(C)C)NC(=O)[C@@H](CCSC)NC(=O)[C@H](Cc1ccc(O)cc1)NC(=O)[C@H](CO)NC(=O)[C@H](Cc1c[nH]c2ccccc12)NC(=O)[C@H](CCC(N)=O)NC(=O)OCc1ccccc1.Cl | 3 |  | inhibition [8]: 85%; inhibition (INH) (Rattus norvegicus [6]): 60%
 | CC(=O)O.CCNC(=O)[C@@H]1CCCN1C(=O)[C@H](CCCNC(=N)N)NC(=O)[C@H](CC(C)C)NC(=O)[C@@H](Cc1ccccc1)NC(=O)[C@H](Cc1ccc(O)cc1)NC(=O)[C@H](CO)NC(=O)[C@H](Cc1c[nH]c2ccccc12)NC(=O)[C@H](CCC(N)=O)NC(=O)OCc1ccccc1 | >5 |  | inhibition (INH) (Rattus norvegicus [9]): 0%
1.3 | CCNC(=O)[C@@H]1CCCN1C(=O)[C@H](CCCNC(=N)N)NC(=O)[C@H](CC(C)C)NC(=O)[C@@H](Cc1ccccc1)NC(=O)[C@H](Cc1ccc(O)cc1)NC(=O)[C@H](CO)NC(=O)[C@H](Cc1c[nH]c2ccccc12)NC(=O)[C@H](COCc1ccccc1)NC(=O)OCc1ccccc1.Cl | 2.5 |  | inhibition (INH) (Rattus norvegicus [9]): 80%; inhibition [10]: 93%
300 | CC(=O)O.CCNC(=O)[C@@H]1CCCN1C(=O)[C@H](CCCNC(=N)N)NC(=O)[C@H](CC(C)C)NC(=O)[C@@H](CC(N)=O)NC(=O)[C@H](Cc1ccc(O)cc1)NC(=O)[C@H](CO)NC(=O)[C@H](Cc1c[nH]c2ccccc12)NC(=O)[C@H](CCC(N)=O)NC(=O)OCc1ccccc1 | >1 | 20 | inhibition [11]: 100%
 | CC(C)C[C@H](NC(=O)CNC(=O)[C@H](Cc1ccc(O)cc1)NC(=O)[C@H](CO)NC(=O)[C@H](Cc1c[nH]c2ccccc12)NC(=O)[C@H](Cc1cnc[nH]1)NC(=O)OCc1ccccc1)C(=O)N[C@@H](CCCNC(=N)N)C(=O)N1CCC[C@H]1C(=O)NCC(=O)O (HELM PEPTIDE1{[O=C(OCc1ccccc1)[*:2]].H.W.S.Y.G.L.R.P.G}$$$$V2.0) |  |  | inhibition [12]: 17%
